{
  "source": "paper PMC10339703",
  "about": "(Clinical and Translational Science, 2023)",
  "key": {"[1]": {"assay": "Plasma and urine pharmacokinetics, part I SAD study", "format": "in vivo, human", "conditions": "for CL/F / Fe0‐72h (fraction excreted in urine): geometric mean (geometric CV%)", "method_in_brief": "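Healthy adults randomized 6:2 to oral test compound or placebo (n = 8/cohort), fasted ≥10 h, no food ≥4 h postdose. Solution given as 150 mL in diluted Ora-Sweet plus 90 mL water rinse. Plasma sampled predose to 72 h. UHPLC-MS/MS with deuterated internal standard; plasma 2.5–1000 μg/L (LLOQ 2.5), urine 2–800 μg/L (LLOQ 2.0). Noncompartmental analysis; power-model ln-regression of Cmax/AUC on dose, slope with 90% CI.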"}, "Solubility in water": {"assay": "Solubility in water", "format": "physicochemical"}, "[2]": {"assay": "In vitro Caco-2 permeability", "format": "in vitro ADME", "conditions": "human"}, "[3]": {"format": "in vivo, human", "conditions": "for CL/F / Fe0‐12h (fraction excreted in urine) / Accumulation ratio (based on AUCτ): geometric mean (geometric CV%); for Tmax: human, plasma, oral, range"}, "[4]": {"tested_on": "CYP2C19, CYP2D6, CYP3A4, UGT2B4, and UGT2B7", "assay": "Inhibition of CYP and UGT enzymes", "format": "in vitro ADME", "conditions": "at therapeutic concentration ranges; data on file"}, "Pro‐C3": {"tested_on": "Pro‐C3", "assay": "Serum PD biomarker Pro-C3", "format": "in vivo, human", "conditions": "MAD; statistically significant after a single dose but not after multiple doses", "method_in_brief": "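Oral tablets b.i.d. for 14 days (morning only day 14), 25–200 mg, in healthy adults randomized 6:2 versus placebo. Morning doses followed ≥10 h fasting; other doses came ≥1 h after a meal. Serum drawn predose and 2, 4, 6, 12 h after day 1 morning dose, day 2/7 predose, and predose to 72 h after day 14 dose. Pro-C3 measured by validated ELISA; AUEC0‑12h computed.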"}, "[5]": {"conditions": "MAD day 1, single 100 mg tablet"}, "[6]": {"conditions": "MAD day 1, single 200 mg tablet"}, "[7]": {"conditions": "MAD day 14, 50 mg tablet b.i.d."}, "[8]": {"conditions": "MAD day 14, 100 mg tablet b.i.d."}, "[9]": {"conditions": "MAD day 14, 200 mg tablet b.i.d."}},
  "note": "Like-named read-outs stand apart in the source and are kept apart here.",
  "data": [
    {"compound": "O[C@H]1CCCN[C@@H]1CCCn1cnc2c(Cl)c(Cl)ccc21", "note": "[Bersiporocin]", "values": [
      {"measurement": "CL/F", "setting": "[1]; SAD single 100 mg capsule", "result": "156.48 (58.10) L/h"},
      {"measurement": "Fe0‐72h (fraction excreted in urine)", "setting": "[1]; SAD single 100 mg capsule", "result": "10.01 (45.08) %"},
      {"measurement": "CL/F", "setting": "[1]; SAD single 100 mg solution", "result": "340.72 (48.72) L/h"},
      {"measurement": "Fe0‐72h (fraction excreted in urine)", "setting": "[1]; SAD single 100 mg solution", "result": "7.59 (32.47) %"},
      {"measurement": "CL/F", "setting": "[1]; SAD single 300 mg capsule", "result": "196.59 (47.06) L/h"},
      {"measurement": "Fe0‐72h (fraction excreted in urine)", "setting": "[1]; SAD single 300 mg capsule", "result": "7.42 (43.31) %"},
      {"measurement": "CL/F", "setting": "[1]; SAD single 500 mg tablet", "result": "213.75 (53.27) L/h"},
      {"measurement": "Fe0‐72h (fraction excreted in urine)", "setting": "[1]; SAD single 500 mg tablet", "result": "42.18 (180.78) %"},
      {"measurement": "CL/F", "setting": "[1]; SAD single 600 mg capsule", "result": "312.07 (222.08) L/h"},
      {"measurement": "Fe0‐72h (fraction excreted in urine)", "setting": "[1]; SAD single 600 mg capsule", "result": "3.09 (341.55) %"},
      {"measurement": "half-life", "setting": "[1]; human, plasma, oral, t 1/2, range, SAD, enteric coated capsule", "result": "6.91 to 9.9", "unit": "h"},
      {"measurement": "dose dependence of plasma concentration", "setting": "[1]; single dose of enteric coated capsule", "result": "dose‐proportional manner"},
      {"measurement": "role of renal elimination", "setting": "[1]; urine PK data from SAD or MAD", "result": "renal elimination was not the major clearance pathway"},
      {"measurement": "solubility", "setting": "Solubility in water", "result": 19.6, "unit": "mg/mL"},
      {"measurement": "Papp", "setting": "[2]", "result": "7.67 ± 1.06", "unit": "×10⁻⁶ cm/s"},
      {"measurement": "dose adjusted plasma exposure, CYP2D6 poor metabolizer compared to the median value in other phenotypes", "setting": "[3]; MAD", "result": "six‐ to nine‐fold higher"},
      {"measurement": "CL/F", "setting": "[3]; MAD day 1, single 25 mg tablet", "result": "175.57 (70.55) L/h"},
      {"measurement": "Fe0‐12h (fraction excreted in urine)", "setting": "[3]; MAD day 1, single 25 mg tablet", "result": "6.23 (44.75) %"},
      {"measurement": "CL/F", "setting": "[3]; MAD day 1, single 50 mg tablet", "result": "292.89 (26.44) L/h"},
      {"measurement": "Fe0‐12h (fraction excreted in urine)", "setting": "[3]; MAD day 1, single 50 mg tablet", "result": "6.09 (95.30) %"},
      {"measurement": "CL/F", "setting": "[3]; [5]", "result": "261.98 (49.54) L/h"},
      {"measurement": "Fe0‐12h (fraction excreted in urine)", "setting": "[3]; [5]", "result": "8.20 (27.21) %"},
      {"measurement": "CL/F", "setting": "[3]; [6]", "result": "266.78 (18.62) L/h"},
      {"measurement": "Fe0‐12h (fraction excreted in urine)", "setting": "[3]; [6]", "result": "8.44 (50.39) %"},
      {"measurement": "Accumulation ratio (based on AUCτ)", "setting": "[3]; MAD day 14, 25 mg tablet b.i.d.", "result": "1.94 (26.34)"},
      {"measurement": "Accumulation ratio (based on AUCτ)", "setting": "[3]; [7]", "result": "2.33 (31.42)"},
      {"measurement": "Fe0‐12h (fraction excreted in urine)", "setting": "[3]; [7]", "result": "6.09 (95.30) %"},
      {"measurement": "Accumulation ratio (based on AUCτ)", "setting": "[3]; [8]", "result": "1.88 (35.07)"},
      {"measurement": "Fe0‐12h (fraction excreted in urine)", "setting": "[3]; [8]", "result": "8.20 (27.21) %"},
      {"measurement": "Accumulation ratio (based on AUCτ)", "setting": "[3]; [9]", "result": "3.75 (36.01)"},
      {"measurement": "Fe0‐12h (fraction excreted in urine)", "setting": "[3]; [9]", "result": "8.44 (50.39) %"},
      {"measurement": "increase of AUC", "setting": "[3]; MAD, 100 to 200 mg dose group", "result": "more than four‐folds"},
      {"measurement": "dose dependence of plasma concentration", "setting": "[3]; MAD, enteric coated tablet, after single and multiple doses", "result": "dose‐proportional manner"},
      {"measurement": "time to steady‐state of plasma concentration", "setting": "[3]; MAD, enteric coated tablet, first Helmert contrast with p > 0.05", "result": 2, "unit": "days"},
      {"measurement": "Tmax", "setting": "[3]; median T max after a single dose, MAD, single dose", "result": "2.5 to 6", "unit": "h"},
      {"measurement": "Tmax", "setting": "[3]; median T max,ss, MAD, multiple doses", "result": "2 to 6", "unit": "h"},
      {"measurement": "inhibition of CYP and UGT enzymes", "setting": "[4]", "result": "did not inhibit"},
      {"measurement": "mean AUEC0‐12h for serum Pro‐C3 compared to the placebo‐treated group", "setting": "Pro‐C3", "result": "lower"}
    ]}
  ]
}
